This is a sample that favours compounds with a hit; in the whole collection about 1.8% have one here.
Hck Nef HTS: blocks Nef-activated human Hck kinase | P08631 | Recombinant Hck-YEEI plus Nef, Z-Lyte FRET kinase assay | 0.68% of 220,000 active | inhibition, % at 20 µM;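 active means Hck-Nef kinase inhibition above about 50%, limit read from the data; inactive means inhibition below that limit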;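 further: 0% = DMSO with Hck plus Nef and 100% = Hck alone without Nef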
Target sequence (P08631 whole entry, looked up): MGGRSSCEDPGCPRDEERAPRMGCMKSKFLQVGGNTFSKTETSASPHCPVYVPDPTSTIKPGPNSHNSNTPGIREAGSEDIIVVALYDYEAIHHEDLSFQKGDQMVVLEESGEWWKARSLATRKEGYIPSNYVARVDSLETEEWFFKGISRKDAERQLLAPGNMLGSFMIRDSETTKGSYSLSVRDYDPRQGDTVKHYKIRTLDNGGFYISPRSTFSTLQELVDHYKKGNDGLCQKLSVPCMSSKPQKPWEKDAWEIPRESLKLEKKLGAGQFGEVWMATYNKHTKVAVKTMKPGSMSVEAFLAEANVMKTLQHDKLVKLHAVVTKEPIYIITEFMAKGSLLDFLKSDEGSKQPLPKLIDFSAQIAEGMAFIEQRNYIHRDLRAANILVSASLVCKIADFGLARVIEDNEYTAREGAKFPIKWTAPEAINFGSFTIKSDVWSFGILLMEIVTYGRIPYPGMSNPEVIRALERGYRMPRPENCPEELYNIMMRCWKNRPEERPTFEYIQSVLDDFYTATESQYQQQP
Runt-SMMHC FRET: blocks binding of human RUNX1 Runt domain to CBFb-SMMHC | Q01196+Q13951 | Cerulean-Runt/Venus-CBFb-SMMHC FRET ratio 530/480, 1 h | inhibition, % at 20 µM | 0.74% of 220,000 active | AID 1434;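 active means mean inhibition across duplicate retests at 20 µM reaching about 50%, limit read from the data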;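 further: 0% = DMSO wells and 100% = wells with excess untagged CBFb-SMMHC; inhibitors lower the FRET ratio by blocking Runt binding to CBFb-SMMHC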
Runt-CBFb FRET: inhibitors of human RUNX1 Runt domain binding to CBFb; 0.46% of 220,000 active; AID 1496; inhibition, % at 20 µM; Q01196+Q13951; Cerulean-Runt/Venus-CBFb FRET ratio 530/480, 1 h;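 active means inhibition over about 50% at 20 µM in the single-dose screen, limit read from the data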;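 further: 0% = DMSO wells and 100% = excess unlabeled CBFb competitor control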
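Assay system: Cerulean-Runt domain / Medium: Tris 50 mM pH 7.5, KCl, K2SO4, 0.01% BSA / Timing: protein complex preformed 1 h, compound exposure 1 h, room temperature, dark / Measured by: FRET, excitation 422 nm, emission at 530 and 480 nm / Evaluation: loss of energy transfer signal / Control set: 5 µM unlabeled CBFb as full-inhibition high control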
RanGTP-Impb inh: disruptors of Ran-importin-beta complex formation – biochemical, FRET, CFP-Ran, YFP-importin-beta, homogeneous, primary screen; cell-free CFP-Ran/YFP-importin-beta FRET ratio; inhibition, % (concentration not given with the values); 1.1% of 300,000 active;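 active means more than half of the replicate wells show a fall in the fluorescence ratio signal beyond about 16%, limit read from the data, passing the limit was not always enough; inconclusive means exactly half of the replicate wells pass the set limit; inactive means fewer than half of replicates pass the limit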;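 further: 0% = DMSO wells and 100% = Ran loaded with GDP instead of GTP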
An asterisk follows results filed as active; ? = inconclusive; / = no result given.

SMILES	Hck Nef HTS	Runt-SMMHC FRET	Runt-CBFb FRET	RanGTP-Impb inh
COc1cc(OC)c(/C=N/NC(=O)c2ccncc2)cc1Br	4	-1	/	1
Cc1ccc(Cn2c(=N)c(C#N)cc3c(=O)n4cccc(C)c4nc32)cc1	21	/	/	63*
COc1cc(SSc2cc(OC)cc([N+](=O)[O-])c2N)c(N)c([N+](=O)[O-])c1	-43	64*	41	-12
COc1ccc(N2CCN(c3ncnc4c3[nH]c3ccccc34)CC2)cc1	1	-2	-2	19*
CCOC(=O)N1CCc2c(sc3c2C(=O)NC(c2ccccc2)N3)C1 (configuration not stated)	5	13	11	7
CCOC(=O)C1CCN(CCC(=O)Nc2ccc(C)c(C)c2)CC1	13	-2	1	5
CC(C)Cn1nc(NC(=O)c2cccs2)c2cc3ccccc3nc21	-74	57*	34	64*
CC(CCc1ccccc1)NC(=O)C(Cc1ccccc1)NC(N)=O (configuration not stated)	/	/	/	0
CCOc1ccc(N(CC(N)=O)S(=O)(=O)c2ccc(F)cc2)cc1	-10	-3	0	0
CCOC(=O)C1=C(C)OC(N)=C(C#N)C1c1cccs1 (configuration not stated)	-4	-4	2	5
O=c1[nH]cc(NCCc2ccccc2)c(=O)[nH]1	29	16	9	43*
CC1(C)CC(=O)C=C(Nc2cccc(O)c2)C1	3	3	1	45*
COc1ccc(CCC(=O)O)cc1OC	-9	-2	0	1
CCC[n+]1c2ccccc2cc2ccccc21	/	/	/	155*
O=c1oc2cc(O)ccc2cc1S(=O)(=O)c1ccccc1	/	/	/	133*
Cc1cc(O)cc(C)c1Cl	/	/	/	-10
COc1ccc(S(=O)(=O)Nc2ccccc2-c2nc3ccccc3[nH]c2=O)cc1	/	/	/	1
COc1ccccc1C1CN(c2ccccc2)N=C1c1cccs1 (configuration not stated)	44	59*	46	3
Cc1ccc(-n2nc(-c3cccnc3)cc2C(=O)N2CCOCC2)c(C)c1	1	-1	0	2
Cc1ccc(C(=O)N2CCCN(c3nc4cc5c(cc4cc3C#N)OCO5)CC2)cc1	/	/	/	113*
Nc1c(C(=O)NCc2ccco2)c2nc3ccccc3nc2n1CCc1ccccc1F	35	/	30	50*
COC(=O)C1=CN(Cc2ccc(F)cc2)C=C(C(=O)OC)C1c1ccc(O)c(OC)c1	/	/	/	10
Nc1c(C(=O)NCC2CCCO2)sc2nc3c(c(-c4ccco4)c12)CC/C3=C\c1ccco1 (configuration not stated)	88*	-3	29	/
Cc1cccn2c(=O)c3cc(C(=O)NCC4CCCO4)c(=N)n(CCc4ccccc4)c3nc12 (configuration not stated)	/	/	/	176*
Cc1ccc(CNc2ccc3c(c2)ncn3C(C)(C)C)cc1	15	43	7	36*
SMILES	Hck Nef HTS	Runt-SMMHC FRET	Runt-CBFb FRET	RanGTP-Impb inh
Cc1ccc(/C=C2\Oc3c(ccc(O)c3CN3CCN(C)CC3)C2=O)cc1	1	90*	3	22*
CC1(C)CC(NCCN2CCN(C3=CC(=C(C#N)C#N)CC(C)(C)C3)CC2)=CC(=C(C#N)C#N)C1	20	-27	-12	-2
CNc1sc(C(=O)c2cccs2)c(N)c1-c1nc2ccccc2s1	-1	76*	8	-1
O=C(Nc1nccs1)NC(C(F)(F)F)C(F)(F)F	3	2	-1	5
O=C(Oc1cc(=O)n2ccccc2n1)c1ccccc1	8	6	-3	5
O=C(Cn1cnc2ccccc21)N/N=C/c1cccs1	1	-4	2	-3
COc1cc(/C=C(\C#N)c2nc3ccccc3[nH]2)c([N+](=O)[O-])cc1OCc1ccccc1	0	83*	38	9
Cc1cccc(N(Cc2ccccc2)C(=O)c2cc(S(=O)(=O)N3CCOCC3)ccc2Cl)c1	/	/	/	3
Cc1cc(C)nc(SCC(=O)NC2=NN=C(c3ccc(Br)cc3)CS2)n1	-1	36	/	38*
CN(C(=O)c1ccc(NC(=O)C2CC=CCC2C(=O)O)cc1)c1ccccc1 (configuration not stated)	7	-2	2	25*
C/C(=N/NC(N)=S)c1cc2ccc(O)cc2oc1=O	187*	84*	10	152*
CC(=O)N1CCc2c(sc(NC(=O)C3COc4ccccc4O3)c2C(N)=O)C1 (configuration not stated)	/	/	/	5
O=C1CC(c2ccc(Cl)cc2)c2c(O)cc(O)cc2O1 (configuration not stated)	/	/	/	-3
N=c1c(C(=O)NCCc2ccccc2)cc2c(=O)n3ccccc3nc2n1CC1CCCO1 (configuration not stated)	/	/	/	179*
O=C(COc1ccc2ccc(=O)oc2c1)Nc1c(Cl)cccc1C(F)(F)F	/	/	/	-1
Cc1cccc2cc3c(NC(=O)CC(C)C)nn(C)c3nc12	19	48	27	10
O=C1CCC(C(=O)OCc2cc(=O)oc3ccc4ccccc4c23)=NN1	24	0	-1	-1
O=C(O)C1CC=CCC1C(=O)N1CCN(c2nc(-c3ccccc3)c3ccccc3n2)CC1 (configuration not stated)	6	30	10	12
NC(=O)CC(NC(=O)Cc1cccc2ccccc12)c1ccc(N2CCC(N3CCCC3)CC2)c([N+](=O)[O-])c1 (configuration not stated)	/	/	/	6
CCNc1nc(SCC(N)=O)nc2sc3c(c12)CCN(C)C3	/	/	/	48*
Cn1c2ccccc2c(=O)c2cc(C#Cc3ccccn3)ccc21	/	/	/	147*
CC(C)(C)c1ccc(C(=O)Nc2ccc(O)c3c(=O)cc(-c4cccc(Cl)c4)oc23)cc1	25	-7	2	-7
Cc1ccc(C(=O)Nc2c3c(nn2C(C)(C)C)CS(=O)(=O)C3)cc1C	2	6	98*	-2
CC(=O)Nc1ccc(NC2=CC(=O)CC(C)(C)C2)cc1	9	-2	0	50*
CCN(CC)CCN1C(=O)C2C(C(=O)Nc3cccc(C)c3)C3C=CC2(O3)C1C(=O)NC1CCCC(C)C1C (configuration not stated)	/	/	/	2
SMILES	Hck Nef HTS	Runt-SMMHC FRET	Runt-CBFb FRET	RanGTP-Impb inh
O=C(NC(=S)Nc1ccc(Cc2ccncc2)cc1)c1ccccc1F	35	-3	-3	-2
c1ccc(CSc2nnc(Cc3ccccn3)o2)cc1	3	1	-1	22*
CCCC[n+]1c2ccccc2cc2ccccc21	/	/	/	150*
O=C(N/N=C/C(Cl)=C/c1ccc([N+](=O)[O-])cc1)C(=O)Nc1ccccc1C(=O)O	12	-5	1	3
CCOC(=O)c1cc2c(=O)n3cccc(C)c3nc2n(CCOC)c1=NC(=O)c1ccncc1	6	/	/	/
CC1(C)CC(=O)C=C(Nc2ccc3c(c2)OCCO3)C1	3	-3	-3	26*
O=C(O)CC1S/C(=N/N=C/c2ccc(-c3ccc(Cl)cc3[N+](=O)[O-])o2)NC1=O (configuration not stated)	1	14	27	1
Cc1ccc(N2C(=O)CC(NNC(=O)Cc3ccc(F)cc3)C2=O)cc1Cl (configuration not stated)	5	0	2	10
O=c1[nH]ncn1-c1ccc(Br)cc1	7	2	0	-3
